Calls of active or inactive are those of the source. No cut-off for these calls is given here.
Assays:
[1] = tested on: Mus musculus; test: Antiinflammatory activity against carrageenan-induced paw edema in Swiss albino mouse assessed as swelling thickness at 100 mg/kg, po after 90 mins; assay type: functional
How it was run: (§1)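 Oral dosing in 0.5% CMC; vehicle to controls. Then carrageenan (0.5 mg/25 ll, freshly suspended in 154 mM saline) injected into the right hind paw subplantar tissue; saline into the left paw. Right-left footpad thickness difference measured by dial gauge calliper every 90 min over 6 h. Inhibition % is relative to vehicle control. n = 6; mean ± SEM.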

[2] = tested on: Mus musculus; test: Antiinflammatory activity against carrageenan-induced paw edema in Swiss albino mouse assessed as swelling thickness at 100 mg/kg, po after 180 mins; assay type: functional; how it was run: as §1
[3] = tested on: Mus musculus; test: Antiinflammatory activity against carrageenan-induced paw edema in Swiss albino mouse assessed as swelling thickness at 100 mg/kg, po after 270 mins; assay type: functional; how it was run: as §1
[4] = tested on: Mus musculus; test: Antiinflammatory activity against carrageenan-induced paw edema in Swiss albino mouse assessed as swelling thickness at 100 mg/kg, po after 360 mins; assay type: functional; how it was run: as §1
[5] = tested on: Mus musculus; test: Inhibition of carrageenan-induced paw edema in Swiss albino mouse at 100 mg/kg, po after 90 mins relative to control; assay type: functional; conditions: 1.5 h; how it was run: as §1
[6] = tested on: Mus musculus; test: Inhibition of carrageenan-induced paw edema in Swiss albino mouse at 100 mg/kg, po after 180 mins relative to control; assay type: functional; conditions: 3 h; how it was run: as §1
[7] = tested on: Mus musculus; test: Inhibition of carrageenan-induced paw edema in Swiss albino mouse at 100 mg/kg, po after 270 mins relative to control; assay type: functional; conditions: 4.5 h; how it was run: as §1
[8] = tested on: Mus musculus; test: Inhibition of carrageenan-induced paw edema in Swiss albino mouse at 100 mg/kg, po after 360 mins relative to control; assay type: functional; conditions: 6 h; how it was run: as §1
[9] = tested on: Mus musculus; test: Analgesic activity against p-benzoquinone-induced abdominal constriction in Swiss albino mouse assessed as number of writhings at 25 mg/kg, po; assay type: functional, Abdomen
How it was run: (§2)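 Test samples given orally in 0.5% CMC; vehicle to controls. 60 min later, 2.5% (v/v) p-benzoquinone in distilled water, 0.1 ml/10 g, given i.p. Mice housed singly; writhes counted for 15 min starting 5 min after injection. Activity is % change from vehicle controls. n = 6; mean ± SEM.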

[10] = tested on: Mus musculus; test: Analgesic activity against p-benzoquinone-induced abdominal constriction in Swiss albino mouse assessed as number of writhings at 50 mg/kg, po; assay type: functional, Abdomen; how it was run: as §2
[11] = tested on: Mus musculus; test: Analgesic activity against p-benzoquinone-induced abdominal constriction in Swiss albino mouse assessed as number of writhings at 100 mg/kg, po; assay type: functional, Abdomen; how it was run: as §2
[12] = tested on: Mus musculus; test: Analgesic activity against p-benzoquinone-induced abdominal constriction in Swiss albino mouse assessed as number of writhings at 200 mg/kg, po; assay type: functional, Abdomen; how it was run: as §2
[13] = tested on: Mus musculus; test: Inhibition of p-benzoquinone-induced writhing in Swiss albino mouse at 25 mg/kg, po relative to control; assay type: functional
How it was run: (§3)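 Mice, n = 6 per group, dosed orally with a suspension in 0.5% sodium CMC. 60 min later, 0.1 ml/10 g of 2.5% […] p-benzoquinone in distilled water given ip. Abdominal writhes counted per animal for 15 min, starting 5 min after injection. Expressed as % change in mean writhing count versus vehicle controls.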

[14] = tested on: Mus musculus; test: Inhibition of p-benzoquinone-induced writhing in Swiss albino mouse at 50 mg/kg, po relative to control; assay type: functional; how it was run: as §3
[15] = tested on: Mus musculus; test: Inhibition of p-benzoquinone-induced writhing in Swiss albino mouse at 100 mg/kg, po relative to control; assay type: functional; how it was run: as §3
[16] = tested on: Mus musculus; test: Inhibition of p-benzoquinone-induced writhing in Swiss albino mouse at 200 mg/kg, po relative to control; assay type: functional; how it was run: as §3
[17] = tested on: Mus musculus; test: Gastric-ulcerogenic effect in Swiss albino mouse assessed as lesions at 25 mg/kg, po; assay type: functional, organism-based; design: dose 25 mg/kg
How it was run: (§4)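 Mice killed under deep ether anesthesia 3 h after the writhing test; the oral dose in 0.5% CMC was the one used in that test. Stomachs removed, opened along the great curvature and examined under a dissecting microscope for lesions or bleeding. Reported as ratio of ulceration; n = 6.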

[18] = tested on: Mus musculus; test: Gastric-ulcerogenic effect in Swiss albino mouse assessed as lesions at 50 mg/kg, po; assay type: functional, organism-based; design: dose 50 mg/kg; how it was run: as §4
[19] = tested on: Mus musculus; test: Gastric-ulcerogenic effect in Swiss albino mouse assessed as lesions at 100 mg/kg, po; assay type: functional, organism-based; design: dose 100 mg/kg; how it was run: as §4
[20] = tested on: Mus musculus; test: Gastric-ulcerogenic effect in Swiss albino mouse assessed as lesions at 200 mg/kg, po; assay type: functional, organism-based; design: dose 200 mg/kg; how it was run: as §4
[21] = tested on: Mus musculus; test: Antiinflammatory activity against carrageenan-induced paw edema in Swiss albino mouse assessed as swelling thickness at 25 mg/kg, po after 90 mins; assay type: functional; how it was run: as §1
[22] = tested on: Mus musculus; test: Antiinflammatory activity against carrageenan-induced paw edema in Swiss albino mouse assessed as swelling thickness at 25 mg/kg, po after 180 mins; assay type: functional; how it was run: as §1
[23] = tested on: Mus musculus; test: Antiinflammatory activity against carrageenan-induced paw edema in Swiss albino mouse assessed as swelling thickness at 25 mg/kg, po after 270 mins; assay type: functional; how it was run: as §1
[24] = tested on: Mus musculus; test: Antiinflammatory activity against carrageenan-induced paw edema in Swiss albino mouse assessed as swelling thickness at 25 mg/kg, po after 360 mins; assay type: functional; how it was run: as §1
[25] = tested on: Mus musculus; test: Antiinflammatory activity against carrageenan-induced paw edema in Swiss albino mouse assessed as swelling thickness at 50 mg/kg, po after 180 mins; assay type: functional; how it was run: as §1
[26] = tested on: Mus musculus; test: Antiinflammatory activity against carrageenan-induced paw edema in Swiss albino mouse assessed as swelling thickness at 50 mg/kg, po after 270 mins; assay type: functional; how it was run: as §1
[27] = tested on: Mus musculus; test: Antiinflammatory activity against carrageenan-induced paw edema in Swiss albino mouse assessed as swelling thickness at 50 mg/kg, po after 360 mins; assay type: functional; how it was run: as §1
[28] = tested on: Mus musculus; test: Antiinflammatory activity against carrageenan-induced paw edema in Swiss albino mouse assessed as swelling thickness at 200 mg/kg, po after 90 mins; assay type: functional; how it was run: as §1
[29] = tested on: Mus musculus; test: Antiinflammatory activity against carrageenan-induced paw edema in Swiss albino mouse assessed as swelling thickness at 200 mg/kg, po after 180 mins; assay type: functional; how it was run: as §1
[30] = tested on: Mus musculus; test: Antiinflammatory activity against carrageenan-induced paw edema in Swiss albino mouse assessed as swelling thickness at 200 mg/kg, po after 270 mins; assay type: functional; how it was run: as §1
[31] = tested on: Mus musculus; test: Antiinflammatory activity against carrageenan-induced paw edema in Swiss albino mouse assessed as swelling thickness at 200 mg/kg, po after 360 mins; assay type: functional; how it was run: as §1
[32] = tested on: Mus musculus; test: Inhibition of carrageenan-induced paw edema in Swiss albino mouse at 25 mg/kg, po after 90 mins relative to control; assay type: functional; conditions: 1.5 h; how it was run: as §1
[33] = tested on: Mus musculus; test: Inhibition of carrageenan-induced paw edema in Swiss albino mouse at 25 mg/kg, po after 180 mins relative to control; assay type: functional; conditions: 3 h; how it was run: as §1
[34] = tested on: Mus musculus; test: Inhibition of carrageenan-induced paw edema in Swiss albino mouse at 25 mg/kg, po after 270 mins relative to control; assay type: functional; conditions: 4.5 h; how it was run: as §1
[35] = tested on: Mus musculus; test: Inhibition of carrageenan-induced paw edema in Swiss albino mouse at 25 mg/kg, po after 360 mins relative to control; assay type: functional; conditions: 6 h; how it was run: as §1
[36] = tested on: Mus musculus; test: Inhibition of carrageenan-induced paw edema in Swiss albino mouse at 50 mg/kg, po after 90 mins relative to control; assay type: functional; conditions: 1.5 h
How it was run: (§5)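 Mice, n = 6 per group. Test agent given orally as a suspension in 0.5% sodium CMC in distilled water; controls received vehicle only. Afterwards, 0.5 mg/25 ll carrageenan in saline (154 mM NaCl) injected subplantar into the right hind paw, saline into the left. Right-minus-left footpad thickness measured by dial gauge caliper every 90 min for 6 h. Inhibition is relative to vehicle-control group means.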

[37] = tested on: Mus musculus; test: Inhibition of carrageenan-induced paw edema in Swiss albino mouse at 50 mg/kg, po after 180 mins relative to control; assay type: functional; conditions: 3 h; how it was run: as §1
[38] = tested on: Mus musculus; test: Inhibition of carrageenan-induced paw edema in Swiss albino mouse at 50 mg/kg, po after 270 mins relative to control; assay type: functional; conditions: 4.5 h; how it was run: as §5
[39] = tested on: Mus musculus; test: Inhibition of carrageenan-induced paw edema in Swiss albino mouse at 50 mg/kg, po after 360 mins relative to control; assay type: functional; conditions: 6 h; how it was run: as §5
[40] = tested on: Mus musculus; test: Antiinflammatory activity against carrageenan-induced paw edema in Swiss albino mouse assessed as swelling thickness at 50 mg/kg, po after 90 mins; assay type: functional; how it was run: as §1

CSc1nnc(-c2ccc(Cl)cc2)[nH]1
Activity [1]: 34 10^-2mm
Activity [2]: 38.3 10^-2mm
Activity [3]: 43 10^-2mm
Activity [4]: 48 10^-2mm
inhibition in vivo at 100 mg/kg [5]: 24.1%
inhibition in vivo at 100 mg/kg [6]: 25.6%
inhibition in vivo at 100 mg/kg [7]: 26.9%
inhibition in vivo at 100 mg/kg [8]: 30.2%
Activity [9]: 44.7
Activity [10]: 34.1
Activity [11]: 34.1
Activity [12]: 43.3
inhibition in vivo at 25 mg/kg [13]: 13%
inhibition in vivo at 50 mg/kg [14]: 33.7%
inhibition in vivo at 100 mg/kg [15]: 27.9%
inhibition in vivo at 200 mg/kg [16]: 15.8%
Activity [17]: Active
Activity [18]: Active
Activity [19]: Active
Activity [20]: Active
Activity [21]: 43.5 10^-2mm
Activity [22]: 48.9 10^-2mm
Activity [23]: 51.5 10^-2mm
Activity [24]: 58.9 10^-2mm
Activity [25]: 41.2 10^-2mm
Activity [26]: 42.2 10^-2mm
Activity [27]: 47.1 10^-2mm
Activity [28]: 54.7 10^-2mm
Activity [29]: 61.2 10^-2mm
Activity [30]: 65.9 10^-2mm
Activity [31]: 76.8 10^-2mm
inhibition in vivo at 25 mg/kg [32]: 18.2%
inhibition in vivo at 25 mg/kg [33]: 17.7%
inhibition in vivo at 25 mg/kg [34]: 20.5%
inhibition in vivo at 25 mg/kg [35]: 18.2%
inhibition in vivo at 50 mg/kg [36]: 29.7%
inhibition in vivo at 50 mg/kg [37]: 30.6%
inhibition in vivo at 50 mg/kg [38]: 34.9%
inhibition in vivo at 50 mg/kg [39]: 34.6%
Activity [40]: 37.4 10^-2mm

Source: ChEMBL document CHEMBL1142894, “Preparation of 5-aryl-3-alkylthio-l,2,4-triazoles and corresponding sulfones with antiinflammatory-analgesic activity” (Bioorg Med Chem, 2007)
